Compound activity from PubChem.
Beta2AR agonist: activates human beta-2 adrenergic receptor causing internalization | P07550 | Am2.2-beta2AR cells, FAP receptor internalization, flow cytometry | response, % (no concentration beside the values) | 340,000 tested, 0.43% active;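 active = response above a set limit, near 3 SD of response in nonfluorescent compounds, cut at about 42% in these data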
Arr AP2 block: blocks beta-arrestin peptide binding to AP2 adaptin. AID 504490. inhibition, % at 10 µM. FITC-arrestin peptide / GST-AP2 beads, flow cytometry; AP2 beta2 appendage carries R879A mutation. 340,000 tested, 0.31% active;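 active = inhibition above a set limit, near 3 SD of compounds lacking own fluorescence, cut at about 54% in these data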
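Material – GST-tagged AP2 beta2-adaptin appendage (R879A) on 4 µm glutathione beads · Probe or stimulus – fluorescein-tagged arrestin peptide at 50 nM final · Timing – 12 min plus 1 h, RT · Detection – bead flow cytometry, FITC channel · Read-out basis – inhibition as reduced fluorescein signal on beads, percent · Medium – PBS plus Tween 20 (0.05%) and BSA (0.1%)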
MBD2 inh: blocks human MBD2 binding to methylated DNA; 370,000 tested, 0.31% active; inhibition, % at 4.4 µM; AID 686964; TR-FRET, MBD2 binding to methylated oligonucleotide; Q9UBB5; in the data active = inhibition above about 13%
Rin1-Abl PPI inh: blocks binding of human Rin1 to Abl. P00519+Q13671. TR-FRET Rin1/Abl binding, biochemical. inhibition, % at 7.35 µM. 360,000 tested, 0.4% active. AID 588664; in the data active = inhibition above about 5%, passing the limit was not always enough
ABHD5-PLIN5 inh: blocks binding of human ABHD5 to perilipin-5 | Split G. princeps luciferase complementation, luminescence, 4 h | inhibition, % at 4 µM | 360,000 tested, 0.78% active | AID 602281;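 active = inhibition above the mean inhibition across every tested compound plus 3 SD, cut at about 22% in these data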
UHRF1 binding: human UHRF1 methylated DNA binding inhibitors; UHRF1 binding to methylated oligo, TR-FRET; AID 687016; inhibition, % at 4.4 µM; 370,000 tested, 0.75% active; in the data active = inhibition above about 21%;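 also: UHRF1 SRA domain binding a hemimethylated CpG hairpin DNA probe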
Arr-AP2 CP1: inhibitors of human beta-arrestin and AP2 interaction; GST-AP2 beads, FITC arrestin peptide binding, flow cytometry; GST-fused beta2-adaptin appendage, R879A mutant; 1,300 tested, 2% active; inhibition, % at 10 µM; shares compounds with Arr AP2 block;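 active = inhibition above a set limit, roughly 3 SD of non-fluorescent compound noise, cut at about 38% in these data; inactive = inhibition at or below that limit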;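 also: loss of bead fluorescence from 50 nM FITC arrestin peptide bound to appendage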
Target sequence (P63010 whole entry, looked up, the tested form may be a part, one chain of several): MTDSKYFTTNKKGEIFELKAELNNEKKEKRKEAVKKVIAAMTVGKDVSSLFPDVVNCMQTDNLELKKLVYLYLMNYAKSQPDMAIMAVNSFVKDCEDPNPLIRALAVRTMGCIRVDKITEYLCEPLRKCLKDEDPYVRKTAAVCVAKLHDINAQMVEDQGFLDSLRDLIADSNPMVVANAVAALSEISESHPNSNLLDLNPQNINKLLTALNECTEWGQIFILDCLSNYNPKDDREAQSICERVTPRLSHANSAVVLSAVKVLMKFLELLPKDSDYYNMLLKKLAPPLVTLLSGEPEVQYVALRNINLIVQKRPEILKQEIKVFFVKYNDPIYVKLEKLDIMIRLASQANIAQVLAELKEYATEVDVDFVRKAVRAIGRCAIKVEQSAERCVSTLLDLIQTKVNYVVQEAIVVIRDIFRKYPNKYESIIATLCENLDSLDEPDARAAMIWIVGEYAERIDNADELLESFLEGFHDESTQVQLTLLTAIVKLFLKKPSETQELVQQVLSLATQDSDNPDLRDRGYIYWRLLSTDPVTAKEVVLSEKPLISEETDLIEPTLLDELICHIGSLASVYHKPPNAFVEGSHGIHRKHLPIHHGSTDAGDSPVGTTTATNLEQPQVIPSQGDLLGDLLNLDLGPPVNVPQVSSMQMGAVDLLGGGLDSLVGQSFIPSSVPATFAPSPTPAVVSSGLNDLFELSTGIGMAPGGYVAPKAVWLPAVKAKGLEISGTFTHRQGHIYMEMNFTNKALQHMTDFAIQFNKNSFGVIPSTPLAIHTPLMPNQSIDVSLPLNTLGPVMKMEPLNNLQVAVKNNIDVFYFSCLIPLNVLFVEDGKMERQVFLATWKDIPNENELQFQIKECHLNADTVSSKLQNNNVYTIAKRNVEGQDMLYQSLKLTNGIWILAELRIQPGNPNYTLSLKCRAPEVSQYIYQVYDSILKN
GST GSH counter: GST-GSH bead binding interference, counter-screen; 1,300 tested, 2% active; shares compounds with Arr AP2 block; inhibition, % at 10 µM; GST-fluorescein binding to GSH beads, fluorescence; AID 588338;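 active = inhibition above 50%, about 3 SD of the inhibition seen with non-fluorescent compounds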;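 also: fluorescein maleimide labelled GST captured on 4 micron glutathione beads; higher means more loss of bead fluorescence from quenching or blocked binding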
Of the large screens only hits and unclear results are named; the others gave an inactive call (follow-up assays come after a bar, where shown). The list is not random: actives were taken first. Their share in the collection is about 2.5%.

COc1cccc(CN(C)C(=O)C2CCC(=O)N(Cc3cccc(F)c3)C2)c1 (stereo not drawn)	none | Arr-AP2 CP1 inactive | GST GSH counter inactive
COc1cc2c(cc1NC(=O)CN(C)Cc1ccc(OC)c(OC)c1)oc1ccccc12	none | Arr-AP2 CP1 inactive | GST GSH counter inactive
O=C(CNC(=O)c1ccccc1Br)NCC(c1ccco1)N1CCCCC1 (stereo not drawn)	Arr AP2 block 65.8 | Arr-AP2 CP1 inactive | GST GSH counter inactive
CCN1/C(=C/C(C)=C/c2sc3ccccc3[n+]2CC)Sc2ccccc21	Arr AP2 block 85.9 | Arr-AP2 CP1 71.2 | GST GSH counter inactive
O=C1C(NS(=O)(=O)c2cccs2)=C(N2CCOCC2)C(=O)c2ccccc21	none
O=c1cc(CO)oc(C(Nc2ccccn2)c2ccccc2Cl)c1O (stereo not drawn)	none
CC(/C=C\C=C\c1ccccc1)=N\NC(=O)c1cncc(Br)c1	Arr AP2 block 92.5 | Arr-AP2 CP1 inactive | GST GSH counter inactive
COc1ccc(-c2nnn(CC(=O)Nc3ccc4c(c3)OCCO4)n2)cc1OC	Arr AP2 block 60.4 (no result: MBD2 inh, UHRF1 binding) | Arr-AP2 CP1 inactive | GST GSH counter inactive
Cc1noc(C)c1CSc1ncnc2sc(C)c(C)c12	Arr AP2 block 104.7 | Arr-AP2 CP1 inactive | GST GSH counter inactive
COC(=O)C1CN(Cc2cn(Cc3ccccc3)nn2)CCS(=O)(=O)N1Cc1ccc(Cl)cc1 (stereo not drawn)	none (no result: Beta2AR agonist, Arr AP2 block, Rin1-Abl PPI inh, ABHD5-PLIN5 inh)
O=c1c2ccccc2n(Cc2ccno2)n1[C@@H](Cc1ccccc1)Cn1cc(-c2ccc(-c3ccccc3)cc2)nn1	none (no result: Beta2AR agonist, Arr AP2 block, Rin1-Abl PPI inh, ABHD5-PLIN5 inh)
CCOC(=O)C1=C(COC(=O)COc2ccc(C(C)=O)cc2)NC(=O)NC1C (stereo not drawn)	none | Arr-AP2 CP1 inactive | GST GSH counter inactive
COc1ccc(CN2CCNC(=O)C2CC(=O)N(C)CC2CCOCC2)cc1OC (stereo not drawn)	none
Fc1cc(F)c(CSc2nnc(-c3cccnc3)n2Cc2ccccc2)cc1F	none (no result: Beta2AR agonist, Arr AP2 block, Rin1-Abl PPI inh, ABHD5-PLIN5 inh)
CC(c1c[nH]c2ccccc12)c1c[nH]c2ccc(Br)cc12 (stereo not drawn)	none (no result: Beta2AR agonist, Arr AP2 block, Rin1-Abl PPI inh, ABHD5-PLIN5 inh)
CC[n+]1c(/C=C/Nc2ccccc2)oc2ccc(OC)cc21	Arr AP2 block 57.9 | Arr-AP2 CP1 inactive | GST GSH counter inactive
C=CCN1C(=O)[C@H](CC(=O)NCCCC)[C@@]2(C(=O)OCC)CCCC=C12	none (no result: Beta2AR agonist, Arr AP2 block, Rin1-Abl PPI inh, ABHD5-PLIN5 inh)
Cc1noc(C)c1C(=O)Nc1c(F)cc(F)cc1Br	none
O=C(Nc1ccc2cn[nH]c2c1)c1ccccc1F	none
Cc1cc2c(cc(C(=O)OCC(=O)NCc3ccco3)n2C)s1	none
O=C(OCc1cnc(Cl)s1)c1ccccc1Cl	none
CCn1c(CC(=O)Nc2ccc(OC)cc2)nnc1SCC(=O)N1CCOCC1	Arr AP2 block 65.9 | Arr-AP2 CP1 inactive | GST GSH counter inactive
CCOC(=O)C1=C(COC(=O)COc2ccc(C#N)cc2)NC(=O)NC1C (stereo not drawn)	UHRF1 binding 22.2 | Arr-AP2 CP1 inactive | GST GSH counter inactive
COc1ccc(-n2nc(N)c(C(N)=O)n2)cc1	Arr AP2 block 54.6 | Arr-AP2 CP1 inactive | GST GSH counter inactive
Cc1c(C(=O)NC(C)C)oc2c1-c1[nH]ncc1CC2	Arr AP2 block 104.3 | Arr-AP2 CP1 inactive | GST GSH counter inactive
COc1ccc(NC(=O)N2CCC(N(C)CCC(C)C)CC2)cc1OC	none (no result: Beta2AR agonist, Arr AP2 block, Rin1-Abl PPI inh, ABHD5-PLIN5 inh)
C/C(=C1/SC(N2CCCC2)=NC1=O)c1ccc(Br)cc1	Arr AP2 block 78.9 | Arr-AP2 CP1 inactive | GST GSH counter inactive
CCS(=O)(=O)Nc1cccc(C2=NN(C(C)=O)C(c3cccs3)C2)c1 (stereo not drawn)	Arr AP2 block 54.4 | Arr-AP2 CP1 inactive | GST GSH counter inactive
CCOC(=O)C1=C(COC(=O)COc2ccc(C(=O)CC)cc2)NC(=O)NC1C (stereo not drawn)	none | Arr-AP2 CP1 inactive | GST GSH counter inactive
Brc1cccc(CNCc2cccs2)c1	Arr AP2 block 54.9 | Arr-AP2 CP1 inactive | GST GSH counter inactive
COc1ccc(CN(C)CC(=O)Nc2cc3oc4ccccc4c3cc2OC)c(OC)c1	none | Arr-AP2 CP1 inactive | GST GSH counter inactive
N=c1c2cn[nH]c2nc(SCC(=O)c2ccc(Br)cc2)n1-c1ccc(Br)cc1	Arr AP2 block 74.0 | Arr-AP2 CP1 inactive | GST GSH counter inactive
O=C(CCN1C(=O)/C(=C\c2cccs2)SC1=S)Nc1ccc(C(=O)O)cc1	none
CCCCn1c(N)c(NCC(C)C)c(=O)[nH]c1=O	Arr AP2 block 56.9 | Arr-AP2 CP1 inactive | GST GSH counter inactive
COc1ccc(CN2C[C@]3(C=C(C)Cn4c(=O)n(-c5ccccc5)c(=O)n43)N(C(=O)OCc3ccccc3)C2=NC(=O)c2ccccc2)c(OC)c1	none (no result: Beta2AR agonist, Arr AP2 block, Rin1-Abl PPI inh, ABHD5-PLIN5 inh)
Cc1cc(C)cc(NC(=O)O[C@@H]2CC[C@@]34CCCN3C(=O)CCC[C@H]4C2)c1	none (no result: Beta2AR agonist, Arr AP2 block, Rin1-Abl PPI inh, ABHD5-PLIN5 inh)
CCOC(=O)C1=C(C)NC(=O)NC1c1ccc(-c2ccccc2F)o1 (stereo not drawn)	none
CCCCC(=O)Nc1nc2c(OC)cc([N+](=O)[O-])cc2s1	Arr AP2 block 54.9 | Arr-AP2 CP1 inactive | GST GSH counter inactive
CCOC(=O)C1=C(COC(=O)COc2ccccc2C#N)NC(=O)NC1C (stereo not drawn)	none | Arr-AP2 CP1 inactive | GST GSH counter inactive
C/C(=N\NC(=O)CNc1ccc(F)cc1)c1cc2ccccc2o1	Arr AP2 block 63.7 | Arr-AP2 CP1 inactive | GST GSH counter inactive
COc1ccc(C2C(C(=O)Nc3ccc(Cl)cc3)CCC(=O)N2c2ccc(OC)cc2)cc1 (stereo not drawn)	none (no result: Beta2AR agonist, Arr AP2 block, Rin1-Abl PPI inh, ABHD5-PLIN5 inh)
O=C(NCc1ccc(F)c(F)c1)C1C2C=CC3(CN(Cc4ccccc4)C(=O)C13)O2 (stereo not drawn)	none (no result: Beta2AR agonist, Arr AP2 block, Rin1-Abl PPI inh, ABHD5-PLIN5 inh)
O=C(NCc1ccncc1)c1ccc(Br)cc1	none
CCOC(=O)C1=C(COC(=O)COc2cc(C)ccc2C)NC(=O)NC1C (stereo not drawn)	none | Arr-AP2 CP1 inactive | GST GSH counter inactive
O=C(NCCc1ccccc1)OCc1cn(Cc2cc(F)ccc2F)nn1	none (no result: Beta2AR agonist, Arr AP2 block, Rin1-Abl PPI inh, ABHD5-PLIN5 inh)
N#C/C(=C/c1cn(-c2ccccc2)nc1-c1cccc(S(=O)(=O)N2CCOCC2)c1)C(=O)NCc1ccco1	Arr AP2 block 99.1 | Arr-AP2 CP1 inactive | GST GSH counter inactive
COC(=O)c1ccc(NC(=O)c2ccc(OC(C)=O)c(OC)c2)cc1	none
COc1cccc(CN(C)c2nc(-c3cccs3)nc3ccccc23)c1	Arr AP2 block 55.0 | Arr-AP2 CP1 inactive | GST GSH counter inactive
O=C(Oc1ccccc1F)c1ccc2c(=O)n3c(nc2c1)CCC3	Arr AP2 block 57.4 | Arr-AP2 CP1 inactive | GST GSH counter inactive
